Source: ChEMBL document CHEMBL2311432, “Synthesis, characterization and preliminary anticonvulsant evaluation of some 4-alkyl-1,2,4-triazoles” (Eur J Med Chem, 2013)

Assays:
Mus musculus [1] = assay: Anticonvulsant activity in Swiss mouse assessed as protection against maximal electroshock-induced seizure at 300 mg/kg, ip administered 15 mins before test; type: functional; conditions: route intraperitoneal
Outline: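 Mice in groups of 8, each used once, after 7 days' adaptation. Fixed 300 mg/kg dose given i.p. from freshly prepared solution, then maximal electroshock applied at the stated pretreatment time. Read-out is the percentage of the 8 mice protected against MES-induced seizures.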

Mus musculus [2] = assay: Anticonvulsant activity in ip dosed Swiss mouse assessed as protection against maximal electroshock-induced seizure administered 15 mins before test; type: functional
Outline: (§1)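 Mice in groups of 8, each used once, given various i.p. doses of fresh solution at the stated pretreatment time before maximal electroshock. Protection percentages give dose-response lines by Litchfield-Wilcoxon. ED50 is the dose protecting 50% of mice against MES seizures, reported ± S.E.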

Mus musculus [3] = assay: Protective index, ratio of TD50 for Swiss mouse administered 60 mins before test to ED50 for Swiss mouse administered 60 mins before test; type: functional
[4] = Neurotoxicity in ip dosed Swiss mouse assessed as delay in motor coordination administered 30 mins before test by chimney test; type: toxicity, organism-based; conditions: in vivo
Outline: (§2)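 Chimney test (Boissier). Mice must climb backward up a transparent tube (3 cm i.d., 30 cm long) within 60 s, and failure marks motor impairment. At least four groups of 8 mice receive various i.p. doses at the stated pretreatment time. TD50 comes from log-probit dose-response analysis (Litchfield-Wilcoxon), ± S.E.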

Mus musculus [5] = assay: Protective index, ratio of TD50 for Swiss mouse administered 15 mins before test to ED50 for Swiss mouse administered 15 mins before test; type: functional
Mus musculus [6] = assay: Anticonvulsant activity in ip dosed Swiss mouse assessed as protection against maximal electroshock-induced seizure administered 120 mins before test; type: functional; outline: as §1
Mus musculus [7] = assay: Anticonvulsant activity in ip dosed Swiss mouse assessed as protection against maximal electroshock-induced seizure administered 60 mins before test; type: functional; outline: as §1
[8] = Neurotoxicity in ip dosed Swiss mouse assessed as delay in motor coordination administered 15 mins before test by chimney test; type: toxicity, organism-based; conditions: in vivo; outline: as §2
Mus musculus [9] = assay: Protective index, ratio of TD50 for Swiss mouse administered 30 mins before test to ED50 for Swiss mouse administered 30 mins before test; type: functional
Outline: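 PI equals chimney-test TD50 divided by MES-test ED50, both determined after i.p. dosing at the same pretreatment time in groups of 8 mice.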

Mus musculus [10] = assay: Anticonvulsant activity in ip dosed Swiss mouse assessed as protection against maximal electroshock-induced seizure administered 30 mins before test; type: functional; outline: as §1
Mus musculus [11] = assay: Protective index, ratio of TD50 for Swiss mouse administered 120 mins before test to ED50 for Swiss mouse administered 120 mins before test; type: functional
[12] = Neurotoxicity in ip dosed Swiss mouse assessed as delay in motor coordination administered 60 mins before test by chimney test; type: toxicity, organism-based; conditions: in vivo; outline: as §2
[13] = Neurotoxicity in ip dosed Swiss mouse assessed as delay in motor coordination administered 120 mins before test by chimney test; type: toxicity, organism-based; conditions: in vivo; outline: as §2
Brain = assay: Drug uptake in Swiss mouse brain assessed as per 1 mg of tissue at 300 mg/kg, ip; type: ADME, organism-based; set-up: dose 300 mg/kg, route intraperitoneal; conditions: in vivo

| Drug uptake (Brain) | SMILES | Activity (Mus musculus [1]) [%] | ED50 (Mus musculus [2]) [mg/kg] | Ratio TD50/ED50 (Mus musculus [3]) | TD50 at 0.5 h [4] [mg/kg] | Ratio TD50/ED50 (Mus musculus [5]) | ED50 (Mus musculus [6]) [mg/kg] | ED50 (Mus musculus [7]) [mg/kg] | TD50 at 0.25 h [8] [mg/kg] | Ratio TD50/ED50 (Mus musculus [9]) | ED50 (Mus musculus [10]) [mg/kg] | Ratio TD50/ED50 (Mus musculus [11]) | TD50 at 1 h [12] [mg/kg] | TD50 at 2 h [13] [mg/kg] |
| --- | --- | --- | --- | --- | --- | --- | --- | --- | --- | --- | --- | --- | --- | --- |
| – | CCn1c(S)nnc1-c1cccc(Cl)c1 | 100 | 153 | 2.9 | 753 | 4.8 | 320 | 252 | 731 | 3.7 | 204 | 2.8 | 742 | 887 |
| Not Active | CCCCCCCCCCCCn1c(-c2cccc(Cl)c2)n[nH]c1=S | – | – | – | – | – | – | – | – | – | – | – | – | – |
| – | CCCCn1c(-c2cccc(Cl)c2)n[nH]c1=S | 100 | 38.5 | 2.7 | 405 | 10.3 | 311 | 156 | 398 | 5.2 | 77.8 | 1.4 | 414 | 429 |
| – | CCCCCn1c(-c2cccc(Cl)c2)n[nH]c1=S | 100 | 46.5 | 4.4 | 310 | 6.7 | 147 | 69.5 | 310 | 4.8 | 65.2 | 2.7 | 303 | 392 |
| – | CCCCCCn1c(-c2cccc(Cl)c2)n[nH]c1=S | 100 | 47.6 | 4.7 | – | 9.7 | 160 | 98.1 | – | 6.8 | 68.3 | 2.8 | – | – |
| – | CCCCCCCn1c(-c2cccc(Cl)c2)n[nH]c1=S | 100 | 55.1 | 4.2 | 423 | 7.5 | 135 | 102 | 416 | 6.5 | 65.2 | 3.3 | 430 | 440 |
| – | CCCCCCCCCn1c(-c2cccc(Cl)c2)n[nH]c1=S | 100 | 144 | 6.1 | 713 | 4.6 | 143 | 105 | 667 | 5.5 | 130 | 4.6 | 640 | 659 |
| – | CCCC(CCC)C(=O)[O-].CCCC(CCC)C(=O)[O-].[Mg+2] [MAGNESIUM VALPROATE] | – | – | – | 373 | – | – | – | 363 | – | – | – | 417 | 512 |
